Source: PubChem (several laboratories)
DAGLB inh – DAGLB lipase inhibitors, primary screen, biochemical, fluorescence, HTS. HEK293T DAGLB membrane lysate, EnzChek fluorogenic substrate. inhibition, % at 5.17 µM. Diacylglycerol lipase-beta (Homo sapiens), Q8NCG7. 340,000 tested, 0.059% active; in the data active means inhibition above about 34%
Target sequence (Q8NCG7 whole entry, looked up): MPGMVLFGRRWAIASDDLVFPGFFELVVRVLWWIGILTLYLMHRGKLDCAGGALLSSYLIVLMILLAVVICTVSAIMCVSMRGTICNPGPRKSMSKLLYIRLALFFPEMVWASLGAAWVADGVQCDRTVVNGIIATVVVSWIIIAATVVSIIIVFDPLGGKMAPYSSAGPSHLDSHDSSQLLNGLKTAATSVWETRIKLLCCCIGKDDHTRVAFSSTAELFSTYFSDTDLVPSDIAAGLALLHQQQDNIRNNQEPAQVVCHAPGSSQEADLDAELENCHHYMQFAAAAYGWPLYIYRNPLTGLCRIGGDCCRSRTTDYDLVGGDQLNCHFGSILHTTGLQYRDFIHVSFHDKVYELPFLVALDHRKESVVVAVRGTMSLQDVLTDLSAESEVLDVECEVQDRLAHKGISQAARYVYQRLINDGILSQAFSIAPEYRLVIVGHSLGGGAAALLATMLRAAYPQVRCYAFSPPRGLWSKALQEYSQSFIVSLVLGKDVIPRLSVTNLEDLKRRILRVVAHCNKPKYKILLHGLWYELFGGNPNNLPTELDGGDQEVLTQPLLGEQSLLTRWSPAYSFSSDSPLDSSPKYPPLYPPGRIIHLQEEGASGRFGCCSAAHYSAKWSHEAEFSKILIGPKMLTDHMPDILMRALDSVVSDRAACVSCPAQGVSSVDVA
MT1-MMP act inh – blockers of MT1-MMP proenzyme processing, primary screen, HT1080 RFP-PRO-GFP cells, GFP/RFP fluorescence; Matrix metalloproteinase-14 (Homo sapiens), P50281; GFP/RFP ratio fluorescence, overnight; percent of plate control window, DMSO zero; GFP/RFP ratio change, % at 20 µM; 360,000 tested, 0.061% active; AID 651647, 2012;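 active means GFP/RFP ratio change of at least 30% with cell ATP level not reduced by more than half and red fluorescence within 50% of control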
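Assay system: HT1080 RFP-PRO-GFP cells | Dosing: 20 µM single dose, 1% DMSO | Incubation: Cells overnight before dosing, compound overnight, 37 °C, 5% CO2 | Evaluation: GFP/RFP fluorescence ratio | Control set: DMSO-only wells and HT1080 RFP-L50D-GFP cell wells as references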
MsrA inhibitor – bovine MsrA enzyme inhibitors, primary screen, biochemical, absorbance, HTS; Methionine sulfoxide reductase A (Bos taurus); purified bovine MsrA, absorbance read-out; inhibition, % at 15.5 µM; 360,000 tested, 0.75% active; in the data active means inhibition above about 4.5%
SKN-1 inh – suppressors of acrylamide-induced Pgst-4::GFP reporter in worms, primary screen, SKN-1 inhibitor project, whole organism, uHTS, GFP/RFP fluorescence ratio, strain VP596. C. elegans VP596 Pgst-4::GFP/RFP ratio, 24 h. inhibition, % at 21.8 µM. 360,000 tested, 0.49% active. AID 624304, 2012;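 active means interference check ratio from 0.5 to 1.5 plus GFP to RFP signal ratio inhibition reaching or exceeding a fixed threshold, cut at about 30% in these data, passing the limit was not always enough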
bovine MsrA act – bovine MsrA enzyme activators, primary screen, biochemical, absorbance, HTS. 360,000 tested, 0.3% active. purified bovine MsrA, absorbance read-out. AID 602163, 2012. Methionine sulfoxide reductase A (Bos taurus). activation, % at 10.6 µM; in the data active means activation above about 7.5%
MIN6 prolif-1 – inducers of MIN6 beta-cell proliferation, primary screen, ATP luminescence, uHTS. MIN6 cells proliferation, ATPlite luminescence, 48 h; cells starved in 0.2% serum; 100% = growth in 10% serum. proliferation, % at 10 µM. 330,000 tested, 0.29% active. AID 2380, 2010;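 active means compounds whose signal lies at least 3.5 SD above the mean of all wells on their plate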
MIN6 prolif-2 – inducers of beta-cell proliferation in MIN6, confirmation, MIN6 cells, mouse. shares compounds with MIN6 prolif-1. ATPlite luminescence, 48 h; cells kept in 0.2% serum; scaled between 0.2% and 10% serum. proliferation increase, % at 50 µM. 920 tested, under 10 active. AID 463095, 2010;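 active means proliferation increase above 40% at any of the four tested concentrations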
Hits are given with their value; n = inactive; x = no result given. A selection: hits, their analogues and other compounds. The true share with any hit is near 1.8%.

SMILES	DAGLB inh	MT1-MMP act inh	MsrA inhibitor	SKN-1 inh	bovine MsrA act	MIN6 prolif-1	MIN6 prolif-2
COc1ccc(OC)c(N2C(N)=NC(N)=NC23CCCC3)c1	n	n	n	n	n	5.7	n
COc1cc(C(=O)NCC(=O)N/N=C/c2ccco2)cc(OC)c1OC	n	n	n	n	n	n	x
COc1ccc2[nH]c(=O)c(CN(C(=O)c3ccncc3)C(C)(C)C)cc2c1	n	n	n	n	n	13	n
S=C1NC2(CCCCCC2)N=C1c1ccccc1	n	n	n	n	n	n	x
CC(C)C[C@H](NC(=O)N1CCn2c1nc1ccccc12)C(=O)N1CCCCC1	n	n	n	n	n	12	n
COC(=O)C1=C(C)N(Cc2ccccc2C(F)(F)F)C(=NCc2ccc(C(F)(F)F)cc2)NC1c1cccc(Cl)c1 (stereo not drawn)	x	x	n	x	x	x	x
O=C(N/N=C/c1cn(-c2ccccc2)nc1-c1cc2ccccc2o1)c1ccccc1Br	n	n	n	n	n	n	x
COc1ccc(-c2nnc(SCC(=O)N3CCOCC3)o2)cc1OC	n	n	n	n	n	8.5	n
CC1CCCN(C(=O)Cc2ccc(F)cc2)C1 (stereo not drawn)	n	n	n	n	n	n	x
COc1cccc(C(C(=O)NC(C)(C)C)N(C(=O)CCC(=O)Nc2cc(C)on2)C(C)(C)C)c1OC (stereo not drawn)	n	n	n	n	n	5.2	n
Cn1c(O)c(N=NC(=O)CNC(=O)c2ccccc2)c2ccccc21	n	n	n	n	n	0.0	n
CC(C)C1CC(N(C)C)=CC(=S)N1 (stereo not drawn)	x	x	n	x	x	x	x
COCCn1ccc2c(OCC(=O)Nc3ccccc3OC)cccc2c1=O	n	n	n	n	n	n	x
COc1cccc(CNC2CCCc3ccccc32)c1OC (stereo not drawn)	n	n	n	n	n	9.1	n
CN(C(=O)c1cccc(NC(=O)Cc2ccc(NC(=O)C3CCN(C(=O)C4CC4)CC3)cc2)c1)C1CCCCC1	n	n	n	n	n	x	x
CNC(=O)c1ccccc1NC(=O)c1cccc(S(=O)(=O)N2CCCCC2)c1	n	n	n	n	n	7.6	n
CCOC(=O)C1CSCCS(=O)(=O)N1Cc1ccccc1F (stereo not drawn)	x	x	n	x	x	x	x
CC(C)Nc1nc(NC(C)(C)C)nc(Oc2ccc(=O)n(-c3ccccc3)n2)n1	n	n	n	n	n	7.5	n
CC(C)=CCN1C(=O)[C@]2(OCCC=C[C@H]2C)c2c(Br)cccc21	x	x	n	x	x	x	x
CCOC(=O)N1CCN(C(=O)CSc2ccc3nnc(-c4cccnc4)n3n2)CC1	n	n	n	n	n	n	x
Nc1nc(-c2ccccc2)c(-c2ccccc2)s1	n	n	n	n	n	n	x
O/N=C/c1cn(-c2ccccc2)nc1-c1ccc2c(c1)OCCO2	n	n	n	n	n	7.1	n
CCOC(=O)C1=C(Nc2ccc(Br)cc2)C(=O)N(CC)C1	x	x	n	x	x	x	x
CCN1C(=O)/C(=C2/SC(C)=C(C)N2CC)SC1=S	n	n	n	n	n	7.5	n
Cc1nn(-c2ccccc2)c2sc(-c3nnc(SCC(=O)O)o3)cc12	n	n	n	n	n	5.1	n
SMILES	DAGLB inh	MT1-MMP act inh	MsrA inhibitor	SKN-1 inh	bovine MsrA act	MIN6 prolif-1	MIN6 prolif-2
C=CCn1cc([N+](=O)[O-])nc1C	n	n	n	n	n	7.8	n
CCOC(=O)N1CCN(C(=O)C[C@H]2C[C@@]3(C(=O)OC)C(=C[C@H](C(C)(C)C)O[C@@H]3C)N(CCC3=CCCCC3)C2=O)CC1	x	x	n	x	x	x	x
Cc1ccc(OCCNC(=O)CNC(=O)c2ccc3c(c2)OCO3)cc1	n	n	n	n	n	11	n
Cc1ccc(CNC(=O)c2ccc(Cn3nc(C)cc3C)o2)cc1	n	n	n	n	n	n	x
Cc1cc(C)c(NS(=O)(=O)c2ccccc2)c(C)c1	n	n	n	n	n	x	x
CCc1cc(=O)[nH]c(SCC(=O)N2CCCC2)n1	n	n	n	n	n	n	x
C/C(Cl)=C/Cn1c(SCC(C)C)nc2c1c(=O)[nH]c(=O)n2C	n	n	n	n	n	n	x
CCc1c(-c2cccc(OC)c2)ncn1CCc1ccccc1OC	x	x	n	x	x	x	x
CCc1cccc(CC)c1N(COC)C(=O)Cn1nnc2ccccc21	n	n	n	n	n	9.7	n
CCCCN1C(=O)/C(=C2/Sc3ccc(OC)cc3N2CC)SC1=S	n	n	x	n	n	n	x
COc1ccc(CCNC(=O)CNC(=O)c2ccc(Br)o2)cc1OC	n	n	n	n	n	13	n
Cc1ccc(Nc2nc3c(c(=O)[nH]2)CCCC3)cc1	n	n	n	n	n	5.8	n
Cc1nc(Cl)cc(N/N=C/c2ccc(O)cc2)n1	n	n	n	n	n	n	x
O=[N+]([O-])c1c(NCCCO)cc(Sc2ccc(Cl)cc2)c2nonc12	n	n	n	n	n	x	x
CCOC(=O)c1[nH]c2ccc(OC)cc2c1NS(=O)(=O)c1ccc(Cl)s1	n	n	n	n	n	5.3	n
CCn1c(=O)[nH]c(=O)c2c(N)c(C(=O)c3cc(F)ccc3F)sc21	n	n	n	n	n	9.1	n
CC(=O)N1CCN(CC(O)Cn2c3ccccc3c3ccccc32)CC1 (stereo not drawn)	n	n	n	n	n	6.6	n
CCOC(=O)C(CC)Sc1nc2c(c(=O)[nH]c(=O)n2C)n1C/C=C(/C)Cl (stereo not drawn)	n	n	n	n	n	5.4	n
COc1ccc2[nH]c(=O)c(CN(C)C(=O)c3ccncc3)cc2c1	n	n	n	n	n	n	x
OCC[C@@H]1C[C@@H](O)[C@H](O)[C@]2(CCCc3ccccc3O2)O1	n	n	n	n	n	14	n
O=S(=O)(c1ccc(Oc2ccc(F)c(Cl)c2)nc1)N1CCOCC1	n	n	n	n	n	13	n
O=C(c1ccccc1)N1CCCC(c2ccc(Cl)cc2)=N1	n	n	n	n	n	5.4	n
Cc1ccc(F)cc1NC(=O)Nc1cc(C(C)(C)C)nn1C	n	n	n	n	n	6.9	n
O=C(COC(=O)CNC(=O)c1ccc(Cl)cc1)Nc1ccc(Cl)cn1	n	n	n	n	n	n	x
COC(=O)[C@]12C[C@H](CC(=O)NCc3ccc(OC)c(OC)c3)C(=O)N(Cc3ccccc3)C1=C[C@H](C1CCCC1)O[C@@H]2C	x	x	n	x	x	x	x
